Measured values from different studies.
Compare with care: the assays were run in different laboratories.
Target: SRSF protein kinase 3 (SRPK3, Homo sapiens, UniProt Q9UPE1)

SMILES	effect on	method	concentration	remaining binding [%]
C[C@H]1CCN(c2nccc(-c3cnn4ncccc34)n2)C1	binding	–	1 µM	68
CCS(=O)(=O)c1cc2cc(C[C@@](O)(CC(C)(C)c3ccc(F)cc3C(N)=O)C(F)(F)F)[nH]c2cn1	cell-free assay	competition with immobilised ligand	1 µM	100
C=CC(=O)N1CCC(C(=O)NCC(=O)N2CCN(c3nc(-c4cnc(N)nc4C(F)F)nc(N4CCOCC4)n3)CC2)CC1	binding	competition with immobilised ligand	1 µM	99
CCC(=N\O)/C(C)=C/c1ccc(F)cc1	cell-free assay	competition with immobilised ligand	1 µM	91
CC1CCCN1c1nccc(-c2cnn3ncccc23)n1 (stereo not drawn)	binding	–	1 µM	86
Cc1c(NC(=O)c2cc(C(N)=O)nc3cc(F)ccc23)c(C(F)(F)F)nn1Cc1ccc(C#N)cc1	cell-free assay	competition with immobilised ligand	1 µM	100
CN(c1nccc(-c2cnn3ncccc23)n1)C1CC1	binding	–	1 µM	83
O=C(c1ccc(Nc2ncc(Cl)c(-c3ccc(Cl)s3)n2)cc1)N1CCC(N2CCCC2)CC1	binding	competition with immobilised ligand	1 µM	100
COc1cnc(Nc2cccc(S(N)(=O)=O)c2)nc1N1CCN(c2ccccc2)C(=O)C1	binding	competition with immobilised ligand	1 µM	79
CCN1CCN(Cc2ccc(C(=O)Nc3ccc(C)c(Oc4ccc5c(c4)CC(=O)N5)c3)cc2C(F)(F)F)CC1	binding	competition with immobilised ligand	1 µM	99
COc1ccc2c(O[C@@H]3C[C@H]4C(=O)N[C@]5(C(=O)O)CC5/C=C\CCCCC[C@H](NC(=O)OC5CCCC5)C(=O)N4C3)cc(-c3csc(NC(=O)C(C)C)n3)nc2c1C (stereo partly drawn)	cell-free assay	competition with immobilised ligand	1 µM	57
c1cnn2ncc(-c3ccnc(N4CCC45COC5)n3)c2c1	binding	–	1 µM	66
CC(C)(C)c1ccc(-c2nc(CBr)nn2-c2cccc(O)c2)cc1	cell-free assay	competition with immobilised ligand	10 µM	100
O=C(NCCCN1CCOCC1)c1ccc(Nc2nccc(-c3cc4ccccc4s3)n2)cc1	binding	competition with immobilised ligand	1 µM	99
CC(=O)N1CCC(c2ccc(C(=O)NC3=NCCN3)cc2C(F)(F)F)CC1	cell-free assay	competition with immobilised ligand	1 µM	100
CN(CCCC(F)(F)F)c1nccc(-c2cnn3ncccc23)n1	binding	–	1 µM	100
C[C@@H]1CN(c2cc(-c3n[nH]c4ccc(OC5(C)CC5)cc34)ncn2)C[C@H](C)O1	cell-free assay	competition with immobilised ligand	0.1 µM	100
C[C@@H]1CN(c2ccc3ncc(-c4ccc5[nH]nc(C6CC6)c5c4)n3n2)C[C@H](C)O1	binding	competition with immobilised ligand	0.5 µM	85
CN(C)c1ncc(F)c(-c2cnn3ncccc23)n1	binding	–	1 µM	100
COc1cnc(Nc2cccc(S(N)(=O)=O)c2)nc1N1CCN(c2ccccc2)CC1	binding	competition with immobilised ligand	1 µM	95
N[C@H]1CCN(c2nccc(-c3cnn4ncccc34)n2)C1	binding	–	1 µM	66
NS(=O)(=O)c1cc(NC(=O)Cc2ccccc2)ccc1Oc1cccc(Cl)c1	cell-free assay	competition with immobilised ligand	1 µM	100
O=C(NCC1CCOCC1)c1n[nH]cc1NC(=O)c1c(F)cccc1F	binding	competition with immobilised ligand	1 µM	83
COc1ncc2cc3ccccc3nc2c1C#N	cell-free assay	competition with immobilised ligand	5 µM	98
